Results pooled from the literature.
Target: Cyclin-dependent kinase 15 (CDK15, Homo sapiens, UniProt Q96Q40)

Compound | read-out | technique | concentration | remaining binding [%]
N[C@@H]1CCN(c2nccc(-c3cnn4ncccc34)n2)C1 | binding |  | 1 µM | 100
Cc1nc(Cc2cccc(C(F)(F)F)c2)sc1-c1ccc(C(N)=O)nc1 | cell-free assay | competition with immobilised ligand | 1 µM | 86
c1cncc(-c2cccc(Nc3nccc(NC4CCCCC4)n3)c2)c1 | binding | competition with immobilised ligand | 10 µM | 76
Cc1cnc(Nc2ccc(C(=O)N3CCC(N4CCCC4)CC3)cc2)nc1-c1cc2ccccc2s1 | binding | competition with immobilised ligand | 1 µM | 99
COc1cnc(Nc2cccc(S(N)(=O)=O)c2)nc1N1CCN(c2ccccc2)CC1 | binding | competition with immobilised ligand | 1 µM | 93
O=C(NCCCC1CCCCC1)c1ccc(CNC(=O)c2cnn(-c3ccccc3)c2C(F)(F)F)cc1 | cell-free assay | competition with immobilised ligand | 0.1 µM | 77
O=C(Nc1c[nH]nc1C(=O)NC1CCNCC1)c1cc(F)cc(F)c1 | binding | competition with immobilised ligand | 1 µM | 79
O=C(c1ccc(Nc2ncc(Cl)c(-c3ccc(Cl)s3)n2)cc1)N1CCC(N2CCCC2)CC1 | binding | competition with immobilised ligand | 1 µM | 43
CCOC(=O)c1cc2cc(-c3cc(C(=O)NCc4ccc(C(=O)O)cc4)nn3C)ccc2[nH]1 | cell-free assay | competition with immobilised ligand | 0.1 µM | 93
COc1cnc(Nc2cccc(S(N)(=O)=O)c2)nc1N1CCN(c2ccccc2)C(=O)C1 | binding | competition with immobilised ligand | 1 µM | 100
O=C(O)c1cc(-c2ccc(C3CCNCC3)cc2)c2ccc(-c3ccc(C(F)(F)F)cc3)cc2c1 | cell-free assay | competition with immobilised ligand | 1 µM | 96
C=CC(=O)N1CCC(C(=O)NCC(=O)N2CCN(c3nc(-c4cnc(N)nc4C(F)F)nc(N4CCOCC4)n3)CC2)CC1 | binding | competition with immobilised ligand | 1 µM | 100
CN(c1nccc(-c2cnn3ncccc23)n1)C1CC1 | binding |  | 1 µM | 100
Nc1ncc2c(n1)-c1c([nH]c3ccc(C#CC4CC4)cc13)CCCC2 | binding | competition with immobilised ligand | 1 µM | 96
CN(C)c1nccc(-c2cnc3ncccn23)n1 | binding |  | 1 µM | 83
O=C(c1ccc(Nc2ncc(Cl)c(-c3cc4ccccc4s3)n2)cc1)N1CCC(N2CCCC2)CC1 | binding | competition with immobilised ligand | 1 µM | 70
O=S(=O)(NC1CCC(c2cc(F)ccc2F)(S(=O)(=O)c2ccc(Cl)cc2)CC1)C(F)(F)F (stereo not shown) | cell-free assay | competition with immobilised ligand | 1 µM | 100
CC1CCCN1c1nccc(-c2cnn3ncccc23)n1 (stereo not shown) | binding |  | 1 µM | 100
CCc1ccccc1C(=O)Nc1n[nH]c2c(C)c(F)c(C3C(C#N)=C(C)N(C)C(C)=C3C#N)cc12 | cell-free assay | competition with immobilised ligand | 1 µM | 95
F[C@@H]1CCN(c2nccc(-c3cnn4ncccc34)n2)C1 | binding |  | 1 µM | 100
Cc1nc(N2CC[C@@H](O)C2)ncc1-c1cc(C(F)(F)F)cc2[nH]ncc12 | binding | competition with immobilised ligand | 1 µM | 81
CN(CCCC(F)(F)F)c1nccc(-c2cnn3ncccc23)n1 | binding |  | 1 µM | 100
